According to article PMC3984478 (Cancer cell, 2012):

How the values were obtained:
[1] = system: OCI-Ly1 xenografts; assay: OCI-Ly1 xenograft in NOD-SCID mice; format: in vivo; conditions: IP 25 mg/kg/day, 14 injections
In short: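 Eight-week-old male NOD-SCID (NOD.CB17-Prkdcscid/J) mice received 10^7 low-passage cells subcutaneously in 50% Matrigel in the right flank. At an average tumour size of 120 mm3, mice were randomised to test compound 25 mg/kg/day IP or vehicle (5% DMSO) for 14 consecutive days and sacrificed 24 hr after the 14th injection. Caliper volume, (smallest diameter² × largest)/2, was taken three times weekly. Ki-67 IHC was counted per high-power field.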

[2] = system: HBL-1 cells; assay: Growth inhibition, ATP-based luminescent assay; format: cell-based, human; conditions: HBL-1
In short: (§1)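 Cells received a single dose of test compound over a concentration range and proliferation was read at 48 hr by luminescent ATP quantification. Luminescence was converted to cell number using per-line standard curves built from trypan blue counts. Viability was normalised to controls and expressed as 1 − fractional viability, and GI25/GI50 were fitted. Experiments were run three times in triplicate.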

[3] = system: C57BL/6 mice; assay: Toxicity in mice; format: in vivo
[4] = system: nuclear c-REL in HBL-1 cells; assay: c-REL flow cytometry of whole cells or isolated nuclei; format: cell-based, human; conditions: 200 nM MI-2 or 50 µM Z-VRPR-FMK, 24 hr
In short: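 HBL-1 cells were exposed for 24 hr to 200 nM test compound, to 50 µM Z-VRPR-FMK as positive control, or to vehicle. c-REL was then measured by flow cytometry in whole cells and in isolated nuclei.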

[5] = system: HBL-1 and TMD8 cells; assay: Trypan blue cell number and Annexin V+ DAPI− apoptosis time course, 14 days; format: cell-based, human; conditions: treated daily at GI25 and GI50, 14 days
In short: (§2)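 Cell lines were dosed with test compound every 24 hr. Every 48 hr for 14 days, cells were counted by trypan blue exclusion and apoptosis was measured as Annexin V+ DAPI− by flow cytometry. Cell number is expressed as % of vehicle at each time point.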

[6] = system: primary human non-GCB DLBCL cells; assay: Primary human DLBCL ex vivo viability, trypan blue; format: cell-based; conditions: 0.8 µM, 48 hr
In short: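 Single-cell suspensions came from lymph-node biopsies of five DLBCL patients, prepared by physical disruption and density-gradient separation. GCB versus non-GCB status was assigned by Hans-criteria IHC. Cells were cultured in RPMI with 20% FBS and antibiotics and exposed to 0.8 µM test compound (1 µM for one patient) or DMSO in quadruplicate for 48 hr. Cell number and viability were counted by trypan blue and normalised to vehicle.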

[7] = system: nuclear c-REL and p65 in HBL-1 and TMD8 cells; assay: Western blots for c-REL and p65 in nuclear extracts; format: cell-based, human; conditions: 24 hr, 200 nM for HBL-1 and 500 nM for TMD8
In short: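 Nuclear extracts were prepared from HBL-1 cells (200 nM test compound) and TMD8 cells (500 nM) after 24 hr treatment and immunoblotted for c-REL and p65.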

[8] = system: TMD8 cells; assay: Growth inhibition, ATP-based luminescent assay; format: cell-based, human; conditions: TMD8
In short: as §1

[9] = system: ABC-DLBCL cell lines HBL-1 and TMD8; assay: Caspase-3/7 cleavage assay; format: cell-based, human
In short: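 Caspase-3/7 cleavage assay run within 48 hr of exposure to increasing concentrations of test compound.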

[10] = biological target: MALT1 paracaspase domain (329–728) (Homo sapiens, UniProt Q9UDY8); assay: LC-MS covalent modification; format: binding
[11] = system: HBL-1 cells; assay: Intracellular concentration by LC-MS; format: in vitro ADME, human
In short: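 HBL-1 cells were exposed to 0.02, 0.2 or 2 µM test compound for 2 hr, washed three times, and intracellular compound was quantified by LC-MS. For free-drug kinetics, cells at 0.2 µM were sampled at 30 min and at 2, 6, 12, 24 and 48 hr.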

[12] = system: OCI-Ly3 cells; assay: Growth inhibition, ATP-based luminescent assay; format: cell-based, human; conditions: OCI-Ly3, single dose, 48 hr
In short: as §1

[13] = system: OCI-Ly1 cells; assay: Trypan blue cell number and Annexin V+ DAPI− apoptosis time course, 14 days; format: cell-based, human; conditions: treated daily at the doses used for TMD8, 14 days
In short: as §2

[14] = system: ABC-DLBCL cell lines HBL-1 and TMD8, GCB-DLBCL cell line OCI-Ly1; parameters: species or system human; conditions: 48 hr, cell-based assays
In short: as §1

[15] = system: U2932 cells; assay: Growth inhibition, ATP-based luminescent assay; format: cell-based, human; conditions: U2932, single dose, 48 hr
In short: as §1

[16] = biological target: paracaspase domain of MALT1 (residues 329–728) (Homo sapiens, UniProt Q9UDY8); assay: HSQC NMR binding
[17] = biological target: MALT1 active site mutant C464A (Homo sapiens, UniProt Q9UDY8, C464A); assay: LC-MS covalent modification, mutant; format: binding
[18] = system: NF-κB reporter in 293T cells expressing MALT1 WT; assay: NF-κB reporter assay, PMA/ionomycin, BCL10 + MALT1 WT; format: cell-based; conditions: 2 µM pretreatment 30 min, PMA/ionomycin 2 hr
[19] = system: OCI-Ly1; assay: CFSE dilution proliferation assay; format: cell-based, human; conditions: increasing concentrations, 48, 72, and 96 hr
In short: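 Cells were exposed to increasing concentrations of test compound, and CFSE dilution was read by flow cytometry at 48, 72 and 96 hr. 2 × 10^4 cells were acquired per sample, and DAPI staining was used to gate viable cells for analysis.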

[20] = system: NF-κB reporter activity in HBL-1 cells; assay: NF-κB reporter assay in HBL-1; format: cell-based, human; conditions: 200 nM
In short: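 NF-κB luciferase reporter in HBL-1 cells treated with 200 nM test compound, 50 µM Z-VRPR-FMK or vehicle for 8 and 24 hr. Activity is given as % of vehicle, normalised to an internal control. Statistics used ANOVA with Bonferroni post-test.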

[21] = system: NF-κB reporter in 293T cells expressing MALT1 C464A; assay: NF-κB reporter assay, PMA/ionomycin, BCL10 + MALT1 C464A; format: cell-based; conditions: 2 µM pretreatment 30 min, PMA/ionomycin 2 hr
[22] = biological target: caspase-8 (Homo sapiens, UniProt Q14790); assay: Caspase selectivity; format: biochemical
[23] = system: HBL-1 cells; assay: Recovery of cells after a single dose; format: cell-based, human; conditions: 0.2 µM dose level
[24] = biological target: caspase-3 (Homo sapiens, UniProt P42574); assay: Caspase selectivity; format: biochemical
Sequence of caspase-3 (P42574 29-175 limits assumed, species assumed): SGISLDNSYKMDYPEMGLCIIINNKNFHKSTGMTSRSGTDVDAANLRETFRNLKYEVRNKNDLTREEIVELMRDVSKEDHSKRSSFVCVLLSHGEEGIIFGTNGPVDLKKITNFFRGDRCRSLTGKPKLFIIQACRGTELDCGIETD
Sequence of caspase-3 (P42574 176-277 limits assumed, species assumed): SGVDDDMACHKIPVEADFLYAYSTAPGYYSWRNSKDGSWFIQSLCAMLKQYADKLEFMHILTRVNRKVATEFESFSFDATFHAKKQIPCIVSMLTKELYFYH

Sequence of caspase-8 (Q14790 217-374 limits assumed): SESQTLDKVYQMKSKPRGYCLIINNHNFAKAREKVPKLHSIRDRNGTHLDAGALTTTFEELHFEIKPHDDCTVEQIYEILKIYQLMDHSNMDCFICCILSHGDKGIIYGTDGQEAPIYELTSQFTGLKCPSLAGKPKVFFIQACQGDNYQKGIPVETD
Sequence of caspase-8 (Q14790 385-479 limits assumed): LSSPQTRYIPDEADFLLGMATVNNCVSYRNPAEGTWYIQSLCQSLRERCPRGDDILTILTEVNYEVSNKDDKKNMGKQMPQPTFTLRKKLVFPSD
Sequence of MALT1 paracaspase domain (329–728) (Q9UDY8 329-728): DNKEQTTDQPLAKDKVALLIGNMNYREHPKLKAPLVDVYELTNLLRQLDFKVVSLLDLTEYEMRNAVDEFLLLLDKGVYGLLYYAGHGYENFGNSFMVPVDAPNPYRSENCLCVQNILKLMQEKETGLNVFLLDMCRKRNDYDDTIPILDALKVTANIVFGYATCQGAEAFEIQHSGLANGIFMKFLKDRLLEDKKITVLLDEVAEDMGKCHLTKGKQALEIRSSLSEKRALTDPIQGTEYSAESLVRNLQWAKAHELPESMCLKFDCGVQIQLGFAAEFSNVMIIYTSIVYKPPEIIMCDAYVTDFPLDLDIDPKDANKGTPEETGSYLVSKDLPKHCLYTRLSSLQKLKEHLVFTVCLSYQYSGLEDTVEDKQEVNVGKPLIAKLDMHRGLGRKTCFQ
Sequence of paracaspase domain of MALT1 (residues 329–728) (Q9UDY8 329-728): as above
Sequence of MALT1 active site mutant C464A (Q9UDY8 329-728 C464A): as the sequence (Q9UDY8 329-728) above, with C136A counted along it

Structure (SMILES): COCCOc1nc(-c2ccc(Cl)c(Cl)c2)n(-c2ccc(NC(=O)CCl)cc2)n1 [MI-2]
- apoptotic cells (TUNEL) relative to vehicle [1]: not in OCI-Ly1 xenografts
- proliferation (Ki-67 staining) compared to vehicle [1]: no difference
- tumor growth versus vehicle [1]: no effect on the growth
- GI50 [2]: 200 nM
- Complete peripheral blood counts, biochemistry, and liver function tests ([3]; daily IP 25 mg/kg over 14 days): normal
- toxicity 1: physical indicators of sickness ([3]; daily IP, increasing doses 0.05 to 25 mg/kg over 10 days, cumulative 51.1 mg/kg): no evidence of lethargy, weight loss
- nuclear c-REL (flow cytometry) [4]: reduced nuclear c-REL to a similar extent
- cell number and apoptosis [5]: profoundly suppressed
- response of primary cases (cell number and viability) [6]: two of the non-GCB cases responded
- nuclear c-REL (western blot) [7]: clear reduction of nuclear c-REL
- nuclear p65 levels (western blot) [7]: did not affect p65 levels
- GI50 [8]: 500 nM
- apoptosis (caspase-3/7 cleavage) [9]: dose-dependent apoptosis within 48 hr
- covalent binding by LC-MS [10]: can bind covalently to MALT1
- intracellular concentration ([11]; HBL-1, 0.2 µM, 2 hr): 5 µM
- free intracellular drug ([11]; HBL-1, 0.2 µM, by 12 hr): virtually no detectable free MI-2
- increase in intracellular concentration ([11]; HBL-1 exposed to 0.02, 0.2, or 2 µM for 2 hr, washed three times): 18- to 30 fold
- GI50 [12]: 400 nM
- cell number and apoptosis [13]: no effect on OCI-Ly1 cells
- 25% growth-inhibitory concentration (GI25) [14]: high-nanomolar range
- growth inhibition [15]: resistant
- binding by HSQC NMR [16]: robust interaction
- covalent binding by LC-MS [17]: markedly reduced covalent binding
- NF-κB induction by PMA/ionomycin [18]: significantly inhibited NF-κB induction
- proliferation (CFSE dilution) [19]: did not affect OCI-Ly1
- reduction in NF-κB reporter activity ([20]; 8 hr): 20%
- reduction in NF-κB reporter activity ([20]; 24 hr): 50%
- NF-κB induction by PMA/ionomycin [21]: did not significantly affect
- activity against caspase-8 [22]: little activity
- recovery of cells [23]: only started to become evident after 48 hr
- activity against caspase-3 [24]: little activity
